The subject of series [1] is Plasmodium berghei. Put plainly: Antimalarial activity against Plasmodium berghei KBG13 infected in mouse assessed as minimum dose required for activity. The format is functional. The note with it: for minimal effective dose: read-out: MED. Summed up: (§1)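 P. berghei strain KBG 13 in mice, groups of five treated, doses up to 640 mg/kg. Scored as increase in mean survival time in days over controls and as cured/treated. Reported values are the lowest dose giving any cure and the lowest dose showing activity.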

Series [2] concerns Plasmodium berghei. Put plainly: Antimalarial activity against Plasmodium berghei KBG13 infected in mouse assessed as increase in host mean survival time at minimum dose. It is filed as functional. Summed up:
(§2)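 Mice infected with Plasmodium berghei strain KBG 13. Five mice per dose group, with doses up to 640 mg/kg. Read-out is the increase in mean survival time in days, with cured/treated counts recorded. The minimum active dose is the lowest dose showing activity, and survival gain is also reported at that dose.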

Series [3] deals with Plasmodium berghei. Put plainly: Antimalarial activity against Plasmodium berghei KBG13 infected in mouse assessed as disease cures at 640 mg/kg. The format is functional, organism-based. Also on record: dose 640 mg/kg. In short, it runs like this:
as §1

For series [4], the system named is Plasmodium gallinaceum. Put plainly: Antimalarial activity against Plasmodium gallinaceum infected in chicks assessed as increase in host survival time at 100 to 160 mg/kg. It is filed as functional. The following applies: dose mg/kg 100-160. In short, it runs like this:
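Chicks infected with Plasmodium gallinaceum, in limited testing at doses of 100-160 mg/kg. Activity is expressed as T/C in days of survival at the respective dose levels.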

Series [5] concerns Plasmodium berghei. Put plainly: Antimalarial activity against Plasmodium berghei KBG13 infected in mouse assessed as minimum dose required for disease cures. It is filed as functional. In short, it runs like this:
as §1

Series [6] has as its system Plasmodium gallinaceum. Put plainly: Antimalarial activity against Plasmodium gallinaceum infected in chicks assessed as increase in host survival. The format is functional, organism-based. In short, it runs like this:
(§3)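 P. gallinaceum in chicks given doses of 100–160 mg/kg. Activity is expressed as T/C, the increase in survival time in days.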

The species named for series [7] is Mus musculus. Put plainly: Toxicity in mouse infected with Plasmodium berghei KBG13 assessed as animal death at 4 times minimum curative dose. The format is organism-based. The note with it: in vivo.
The subject of series [8] is Plasmodium gallinaceum. Put plainly: Antimalarial activity against Plasmodium gallinaceum infected in chicks assessed as increase in host survival at 120 mg/kg. It is filed as functional, organism-based. Also on record: dose 120 mg/kg. In short, it runs like this: as §3
The species named for series [9] is Mus musculus. Put plainly: Toxicity in mouse infected with Plasmodium berghei KBG13 assessed as animal death at 2 times minimum curative dose. The following applies: in vivo. The format is organism-based.
Series [10] relates to Mus musculus. Put plainly: Toxicity in mouse infected with Plasmodium berghei KBG13 assessed as animal death at 640 mg/kg. It is filed as organism-based. Also on record: dose 640 mg/kg. The note with it: in vivo.
Series [11] deals with Plasmodium berghei. Put plainly: Antimalarial activity against Plasmodium berghei KBG13 infected in mouse assessed as increase in host mean survival time at 640 mg/kg. It is filed as functional. In short, it runs like this: as §2

Activity calls are given as the source filed them. The calls are words filed in the database; no cut-off is given here.

With `COC(C)(OC)c1nc(N)nc(N)c1-c1ccc(Cl)cc1`, the minimal effective dose in the series with Plasmodium berghei [1] came out at 40 mg/kg. Further, the MST in the series on Plasmodium berghei [2] was 4.5 days; in the series with Plasmodium gallinaceum [4], 5.4 days. In addition, the result in the series with Plasmodium berghei [3] was Active. Also, in the series with Plasmodium berghei [5], the MCD amounted to 320 mg/kg.
With `CCN(CC)CCCC(C)NC(C)c1nc(N)nc(N)c1-c1ccc(Cl)cc1` (configuration not stated), in the series on Plasmodium gallinaceum [6], the result was inactive.
`CC(N)c1nc(N)nc(N)c1-c1ccc(Cl)cc1` (configuration not stated): the result in the series on Plasmodium berghei [1], in the series on Plasmodium berghei [2], in the series with Plasmodium berghei [3] and in the series with Plasmodium berghei [5] was inactive.
Consider `CCOC(C)(OCC)c1nc(N)nc(N)c1-c1ccc(Cl)cc1`, for which the minimal effective dose with Plasmodium berghei [1] stood at 20 mg/kg. For the same molecule, the MST in the series on Plasmodium berghei [2] turned out to be 3.5 days; with Plasmodium gallinaceum [4], 5.4 days. Moreover, in the series with Plasmodium berghei [3], the result was Active. The Activity result in the series listed under Mus musculus [7] is listed as “Non-toxic”. In the series on Plasmodium berghei [5], the MCD came to 160 mg/kg.
As to `C/C(c1nc(N)nc(N)c1-c1ccc(Cl)cc1)=[N+](\C)[O-]`, the minimal effective dose in the series on Plasmodium berghei [1] was determined as 160 mg/kg. Moreover, the outcome in the series with Plasmodium gallinaceum [8] was inactive. Besides, the MST in the series with Plasmodium berghei [2] worked out at 3.1 days. For the same molecule, the MCD in the series on Plasmodium berghei [5] stood at 640 mg/kg.
Regarding `CCc1nc(N)nc(N)c1-c1ccc(Cl)cc1` [PYRIMETHAMINE], the Activity entry in the series filed under Mus musculus [9] was “Toxic”. Besides, the MCD in the series on Plasmodium berghei [5] is 40 mg/kg.
In the case of `CC(=O)c1nc(N)nc(N)c1-c1ccc(Cl)cc1`, the minimal effective dose with Plasmodium berghei [1] is 80 mg/kg. The MST in the series with Plasmodium berghei [2] was 5.9 days. The Activity result with Mus musculus [10] is recorded as “Toxic”. Besides, in the series with Plasmodium berghei [5], the MCD came out at 320 mg/kg.
As for `C/C(=N/N)c1nc(N)nc(N)c1-c1ccc(Cl)cc1`, the minimal effective dose in the series with Plasmodium berghei [1] stood at 160 mg/kg. In addition, the MST in the series with Plasmodium berghei [2] was 8.4 days; in the series on Plasmodium berghei [11] it was 14.8 days.
As for `CN/N=C(\C)c1nc(N)nc(N)c1-c1ccc(Cl)cc1`, the result with Plasmodium berghei [1], with Plasmodium berghei [2] and in the series on Plasmodium berghei [5] was inactive. For the same molecule, the Activity entry in the series with Mus musculus [10] was “Toxic”.
For `CC(=O)NC(C)c1nc(N)nc(N)c1-c1ccc(Cl)cc1` (racemic), the outcome in the series on Plasmodium berghei [1], in the series on Plasmodium berghei [2], with Plasmodium berghei [3] and with Plasmodium berghei [5] was inactive.
Take `C/C(=N\N(C)C)c1nc(N)nc(N)c1-c1ccc(Cl)cc1`: in the series with Plasmodium berghei [1], the minimal effective dose was determined as 40 mg/kg. Further, the MST with Plasmodium berghei [2] came out at 3.8 days. The Activity result in the series with Mus musculus [10] is listed as “Toxic”. Further, the MCD with Plasmodium berghei [5] stood at 320 mg/kg.
For the molecule `C/C(=N\NC(=N)N)c1nc(N)nc(N)c1-c1ccc(Cl)cc1`, the result in the series with Plasmodium berghei [1], in the series with Plasmodium berghei [2], in the series on Plasmodium berghei [3] and in the series on Plasmodium berghei [5] was inactive.
`C/C(=N/O)c1nc(N)nc(N)c1-c1ccc(Cl)cc1`: the minimal effective dose in the series with Plasmodium berghei [1] was found to be 160 mg/kg. The MST with Plasmodium berghei [2] came out at 3.4 days; in the series with Plasmodium berghei [11], 5.4 days.
In the case of `CC(O)c1nc(N)nc(N)c1-c1ccc(Cl)cc1` (racemic), the minimal effective dose in the series on Plasmodium berghei [1] is 80 mg/kg. For the same molecule, the MST in the series on Plasmodium berghei [2] came out at 4.7 days; with Plasmodium gallinaceum [4], 5.4 days. In the series with Plasmodium berghei [3], the result was Active.

The values are drawn from ChEMBL document CHEMBL3272228, “Antimalarial activity of some novel derivatives of 2,4-diamino-5(p-chlorophenyl)-6-ethylpyrimidine (pyrimethamine)” (J Med Chem, 1976).
